According to ChEMBL document CHEMBL4834441, “Design, synthesis and biological evaluation of a series of iron and copper chelating deferiprone derivatives as new agents active against Candida albicans” (Bioorg Med Chem Lett, 2021):
Converted amounts (≈) assume the structure as drawn. The source made the active and inactive calls.

Legend:
Candida albicans [1] = assay: Antifungal activity against Candida albicans ATCC 10231; format: functional
Outline: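 Planktonic C. albicans ATCC 10231 cells; compounds tested up to 128 μg/mL. MIC50 defined as lowest concentration producing 50% growth inhibition; three independent experiments, each in triplicate, values given as median.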

Candida albicans [2] = assay: Antibiofilm activity against Candida albicans ATCC 10231 assessed as inhibition of biofilm formation; format: functional
Outline: (§1)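 C. albicans ATCC 10231 biofilm, tested during formation and as mature (48 h) biofilm; compounds tested up to 128 μg/mL. BMIC50 taken as lowest concentration giving 50% decrease of biofilm relative to untreated growth control; three independent experiments in triplicate, median reported.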

Candida albicans [3] = assay: Antibiofilm activity against Candida albicans ATCC 10231 assessed as reduction in mature biofilm; format: functional; outline: as §1
[4] = Metal chelating activity assessed as Fe3+-compound complex formation by UV-visible spectrophotometry
Outline: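 Stoichiometry of ligand–Fe3+ complex found by Job's method of continuous variations from UV titration spectra, Job's plot read at 302 nm; stability constant (logKstab) then calculated by UV–Vis spectroscopy for the determined stoichiometry.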

[5] = Metal chelating activity assessed as Cu2+-compound complex formation by UV-visible spectrophotometry
Outline: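 UV–Vis spectroscopic titration of the ligand with Cu2+. The stability constant was calculated from the spectra once the 1:1 stoichiometry was known, and is reported as logKstab ±.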

[6] = Toxicity in Galleria mellonella larvae assessed as survival at 64 ug/ml measured after 24 hrs relative to control; conditions: at 64 µg/mL
Outline: (§2)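 G. mellonella larvae were injected with 20 μL of compound in sterile water containing less than 1% v/v DMSO, into the last left pro-leg. Doses were 32–512 µg/mL. Survival was scored at 24, 48 and 72 h and is given as the mean percentage of three independent experiments.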

Candida albicans [7] = assay: Antibiofilm activity against Candida albicans ATCC 10231 assessed as inhibition of biofilm formation in presence of Cu2+; format: functional, organism-based; conditions: dose 8-128 µg/ml
Outline: (§3)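 C. albicans ATCC 10231 biofilm-formation assay run in culture medium enriched with increasing concentrations of Fe3+ or Cu2+. BMIC50 is the lowest drug concentration giving a 50% decrease of biofilm relative to the untreated growth control. Three independent experiments in triplicate; data reported as percentage of inhibition ± standard deviation.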

[8] = Toxicity in Galleria mellonella larvae assessed as survival at 64 ug/ml measured after 48 hrs relative to control; conditions: at 64 µg/mL; outline: as §2
[9] = Toxicity in Galleria mellonella larvae assessed as survival at 128 ug/ml measured after 48 hrs relative to control; conditions: at 128 µg/mL; outline: as §2
[10] = Metal chelating activity assessed as stoichiometry ratio of 1:1 for Fe3+-compound complex formation by UV-visible spectrophotometry
[11] = Toxicity in Galleria mellonella larvae assessed as survival at 64 ug/ml measured after 72 hrs relative to control; conditions: at 64 µg/mL; outline: as §2
[12] = Toxicity in Galleria mellonella larvae assessed as survival at 256 ug/ml measured after 48 hrs relative to control; conditions: at 256 µg/mL; outline: as §2
[13] = Toxicity in Galleria mellonella larvae assessed as survival at 128 ug/ml measured after 72 hrs relative to control; conditions: at 128 µg/mL; outline: as §2
[14] = Toxicity in Galleria mellonella larvae assessed as survival at 128 ug/ml measured after 24 hrs relative to control; conditions: at 128 µg/mL; outline: as §2
[15] = Toxicity in Galleria mellonella larvae assessed as survival at 256 ug/ml measured after 24 hrs relative to control; conditions: at 256 µg/mL; outline: as §2
[16] = Toxicity in Galleria mellonella larvae assessed as survival at 512 ug/ml measured after 48 hrs relative to control; conditions: at 512 µg/mL; outline: as §2
[17] = Toxicity in Galleria mellonella larvae assessed as survival at 512 ug/ml measured after 72 hrs relative to control; conditions: at 512 µg/mL; outline: as §2
[18] = Toxicity in Galleria mellonella larvae assessed as survival at 32 ug/ml measured after 48 hrs relative to control; conditions: at 32 µg/mL; outline: as §2
[19] = Toxicity in Galleria mellonella larvae assessed as survival at 256 ug/ml measured after 72 hrs relative to control; conditions: at 256 µg/mL; outline: as §2
[20] = Toxicity in Galleria mellonella larvae assessed as survival at 512 ug/ml measured after 24 hrs relative to control; conditions: at 512 µg/mL; outline: as §2
Candida albicans [21] = assay: Antibiofilm activity against Candida albicans ATCC 10231 assessed as inhibition of biofilm formation in presence of Fe3+; format: functional, organism-based; conditions: dose 8-128 µg/ml; outline: as §3
[22] = Toxicity in Galleria mellonella larvae assessed as survival at 32 ug/ml measured after 72 hrs relative to control; conditions: at 32 µg/mL; outline: as §2
[23] = Toxicity in Galleria mellonella larvae assessed as survival at 32 ug/ml measured after 24 hrs relative to control; conditions: at 32 µg/mL; outline: as §2
[24] = Metal chelating activity assessed as stoichiometry ratio of 1:1 for Cu2+-compound complex formation by UV-visible spectrophotometry

For `Cc1c(OCc2ccccc2)c(=O)ccn1CCCCCCn1ccc(=O)c(OCc2ccccc2)c1C`, the MIC50 (Candida albicans [1]) was over 128 µg/mL, the MBIC50 (Candida albicans [2]) was over 128 µg/mL and the MBIC50 (Candida albicans [3]) was over 128 µg/mL.
Work on `Cc1c(O)c(=O)ccn1CCCCn1ccc(=O)c(O)c1C.Cl.Cl` yielded an MIC50 (Candida albicans [1]) of over 128 µg/mL, an MBIC50 (Candida albicans [2]) of over 128 µg/mL and an MBIC50 (Candida albicans [3]) of over 128 µg/mL.
For `Cc1c(O)c(=O)ccn1CCCCNC(=O)C(C)c1ccc(CC(C)C)cc1` (centres undefined), the Activity [4] was “Active”, the MIC50 (Candida albicans [1]) was 4 µg/mL (≈ 10.4 µM) and the Activity [5] was “Active”. It also gave an MBIC50 (Candida albicans [2]) of 128 µg/mL and an MBIC50 (Candida albicans [3]) of over 128 µg/mL.
In the case of `Cc1c(OCc2ccccc2)c(=O)ccn1CCCCNC(=O)Cc1ccc(CC(C)C)cc1`, the MIC50 (Candida albicans [1]) is reported as over 128 µg/mL, the MBIC50 (Candida albicans [2]) is reported as 64 µg/mL and the MBIC50 (Candida albicans [3]) is reported as over 128 µg/mL.
For `Cc1c(OCc2ccccc2)c(=O)ccn1CCCCn1ccc(=O)c(OCc2ccccc2)c1C`, the MIC50 (Candida albicans [1]) was over 128 µg/mL, the MBIC50 (Candida albicans [2]) was 128 µg/mL and the MBIC50 (Candida albicans [3]) was over 128 µg/mL.
For `Cc1c(O)c(=O)ccn1CCCCNC(=O)Cc1ccc(CC(C)C)cc1`, the MIC50 (Candida albicans [1]) was 8 µg/mL (≈ 21.6 µM), the MBIC50 (Candida albicans [2]) was 64 µg/mL and the MBIC50 (Candida albicans [3]) was 128 µg/mL.
Molecule `Cc1c(O)c(=O)ccn1CCCCCCn1ccc(=O)c(O)c1C.Cl.Cl` has an MIC50 (Candida albicans [1]) of over 128 µg/mL, an MBIC50 (Candida albicans [2]) of over 128 µg/mL and an MBIC50 (Candida albicans [3]) of over 128 µg/mL.
With `Cc1c(OCc2ccccc2)c(=O)ccn1CCCCNC(=O)C(C)c1ccc(CC(C)C)cc1` (centres undefined) the Activity [4] was “Active”, the MIC50 (Candida albicans [1]) was over 128 µg/mL and the MBIC50 (Candida albicans [2]) was 32 µg/mL. It also gave an MBIC50 (Candida albicans [3]) of over 128 µg/mL.
With `COc1ccccc1Cn1ccc(=O)c(OCc2ccccc2)c1C` the MIC50 (Candida albicans [1]) was over 128 µg/mL, the MBIC50 (Candida albicans [2]) was over 128 µg/mL and the MBIC50 (Candida albicans [3]) was over 128 µg/mL.
`COc1ccccc1Cn1ccc(=O)c(O)c1C.Cl` showed an MIC50 (Candida albicans [1]) of over 128 µg/mL, an MBIC50 (Candida albicans [2]) of over 128 µg/mL and an MBIC50 (Candida albicans [3]) of over 128 µg/mL.
`Cc1c(OCc2ccccc2)c(=O)ccn1CCCCCn1ccc(=O)c(OCc2ccccc2)c1C` gave an MIC50 (Candida albicans [1]) of over 128 µg/mL, an MBIC50 (Candida albicans [2]) of over 128 µg/mL and an MBIC50 (Candida albicans [3]) of over 128 µg/mL.
With `Cc1c(O)c(=O)ccn1CCCn1ccnc1.Cl` the MIC50 (Candida albicans [1]) was over 128 µg/mL, the MBIC50 (Candida albicans [2]) was over 128 µg/mL and the MBIC50 (Candida albicans [3]) was over 128 µg/mL.
In the case of `Cc1c(OCc2ccccc2)c(=O)ccn1CCCCNC(=O)C(C)c1ccc(C(=O)c2ccccc2)cc1` (centres undefined), the MIC50 (Candida albicans [1]) is reported as over 128 µg/mL, the MBIC50 (Candida albicans [2]) is reported as over 128 µg/mL and the MBIC50 (Candida albicans [3]) is reported as over 128 µg/mL.
Work on `Cc1c(O)c(=O)ccn1CCCCNC(=O)Cc1ccccc1` yielded an MIC50 (Candida albicans [1]) of over 128 µg/mL, an MBIC50 (Candida albicans [2]) of over 128 µg/mL and an MBIC50 (Candida albicans [3]) of over 128 µg/mL.
For `Cc1c(OCc2ccccc2)c(=O)ccn1CCCCc1ccccc1`, the Activity [4] was “Active”, the MIC50 (Candida albicans [1]) was over 128 µg/mL and the MBIC50 (Candida albicans [2]) was over 128 µg/mL. The MBIC50 (Candida albicans [3]) was over 128 µg/mL.
`Cc1c(OCc2ccccc2)c(=O)ccn1CCCc1ccccc1` gave an MIC50 (Candida albicans [1]) of over 128 µg/mL, an MBIC50 (Candida albicans [2]) of over 128 µg/mL and an MBIC50 (Candida albicans [3]) of over 128 µg/mL.
`Cc1c(O)c(=O)ccn1CCCCCn1ccc(=O)c(O)c1C.Cl.Cl` gave an MIC50 (Candida albicans [1]) of over 128 µg/mL, an MBIC50 (Candida albicans [2]) of 128 µg/mL and an MBIC50 (Candida albicans [3]) of over 128 µg/mL.
For `Cc1c(OCc2ccccc2)c(=O)ccn1CCCCNC(=O)Cc1ccccc1`, the MIC50 (Candida albicans [1]) was over 128 µg/mL, the MBIC50 (Candida albicans [2]) was over 128 µg/mL and the MBIC50 (Candida albicans [3]) was over 128 µg/mL.
`Cc1c(O)c(=O)ccn1C` [DEFERIPRONE] showed an MIC50 (Candida albicans [1]) of 128 µg/mL (≈ 920 µM), an MBIC50 (Candida albicans [2]) of 32 µg/mL and an MBIC50 (Candida albicans [3]) of 128 µg/mL.
For `Cc1c(O)c(=O)ccn1CCCCNC(=O)C(C)c1ccc(C(=O)c2ccccc2)cc1` (centres undefined), the MIC50 (Candida albicans [1]) was over 128 µg/mL, the MBIC50 (Candida albicans [2]) was 128 µg/mL and the MBIC50 (Candida albicans [3]) was over 128 µg/mL.
`Cc1c(OCc2ccccc2)c(=O)ccn1CCCn1ccnc1` gave an MIC50 (Candida albicans [1]) of over 128 µg/mL, an MBIC50 (Candida albicans [2]) of over 128 µg/mL and an MBIC50 (Candida albicans [3]) of over 128 µg/mL.
`Cc1c(O)c(=O)ccn1CCCc1ccccc1.Cl` showed an MIC50 (Candida albicans [1]) of 32 µg/mL, an MBIC50 (Candida albicans [2]) of 32 µg/mL and an MBIC50 (Candida albicans [3]) of over 128 µg/mL.
In the case of `Cc1c(O)c(=O)ccn1CCCCc1ccccc1.Cl`, the survival at 24 h [6] is reported as 100%, the inhibition (Candida albicans [7]) is reported as “Dose-Dependent Effect” and the survival at 48 h [8] is reported as 100%. For the same molecule, the survival at 48 h [9] was 100%, the Activity [10] was “Active” and the Activity [4] was “Active”. It also gave a survival at 72 h [11] of 100%, an MIC50 (Candida albicans [1]) of 16 µg/mL and a survival at 48 h [12] of 100%. It also gave a survival at 72 h [13] of 100%, a survival at 24 h [14] of 100% and a survival at 24 h [15] of 100%. For the same molecule, the survival at 48 h [16] was 96%, the survival at 72 h [17] was 86% and the Activity [5] was “Active”. It also gave an MBIC50 (Candida albicans [2]) of 16 µg/mL, a survival at 48 h [18] of 100% and an MBIC50 (Candida albicans [3]) of over 128 µg/mL. The survival at 72 h [19] was 100%, the survival at 24 h [20] was 100% and the inhibition (Candida albicans [21]) was “Dose-Dependent Effect”. For the same molecule, the survival at 72 h [22] was 100%, the survival at 24 h [23] was 100% and the Activity [24] was “Active”.
